The source made the active and inactive calls. The calls are words filed in the database; no cut-off is given here.
Legend:
[1] = tested on: L1210; assay: Antitumor activity against mouse L1210 cells allografted in mouse assessed as mouse survival after 30 days at 8 mg/kg, ip single dose relative to control; format: functional, organism-based; set-up: dose 8 mg/kg
In short: (§1)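 L1210 leukemia, 10⁶ cells implanted ip per mouse. One ip dose given on day 1. Six mice per dose level. Survivors counted at day 30. Median survival time also recorded as %T/C = (MST treated/MST control) × 100, with T/C > 125 taken as significant.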

[2] = tested on: L1210; assay: Antitumor activity against mouse L1210 cells allografted in mouse assessed as mouse survival after 30 days at 4 mg/kg, ip single dose relative to control; format: functional, organism-based; set-up: dose 4 mg/kg; in short: as §1
[3] = tested on: L1210; assay: Antitumor activity against mouse L1210 cells allografted in mouse assessed as mouse survival after 30 days at 1 mg/kg, ip single dose relative to control; format: functional, organism-based; set-up: dose 1 mg/kg; in short: as §1
[4] = tested on: L1210; assay: Antitumor activity against mouse L1210 cells allografted in mouse assessed as tumor inhibition at 2 mg/kg, ip single dose relative to control; format: functional; settings: route intraperitoneal
In short: (§2)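 L1210 leukemia, 10⁶ cells per mouse inoculated ip. Single ip dose given on day 1. Median survival time expressed as %T/C = (MST treated/MST control) × 100, with T/C > 125 counted as significant. Mice surviving at 30 days were recorded, six mice per treatment dose.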

[5] = tested on: L1210; assay: Antitumor activity against mouse L1210 cells allografted in mouse assessed as mouse survival after 30 days at 16 mg/kg, ip single dose relative to control; format: functional, organism-based; set-up: dose 16 mg/kg; in short: as §1
[6] = tested on: L1210; assay: Antitumor activity against mouse L1210 cells allografted in mouse assessed as mouse survival after 30 days at 2 mg/kg, ip single dose relative to control; format: functional, organism-based; set-up: dose 2 mg/kg; in short: as §1
[7] = tested on: L1210; assay: Antitumor activity against mouse L1210 cells allografted in mouse assessed as tumor inhibition at 128 mg/kg, ip single dose relative to control; format: functional; settings: route intraperitoneal; in short: as §2
[8] = tested on: L1210; assay: Antitumor activity against mouse L1210 cells allografted in mouse assessed as mouse survival after 30 days at 128 mg/kg, ip single dose relative to control; format: functional, organism-based; set-up: dose 128 mg/kg; in short: as §1
[9] = tested on: L1210; assay: Antitumor activity against mouse L1210 cells allografted in mouse assessed as median survival time at 32 mg/kg, ip single dose relative to control; format: functional; settings: route intraperitoneal; in short: as §2
[10] = tested on: L1210; assay: Antitumor activity against mouse L1210 cells allografted in mouse assessed as tumor inhibition at 16 mg/kg, ip single dose relative to control; format: functional; settings: route intraperitoneal; in short: as §2
[11] = tested on: L1210; assay: Antitumor activity against mouse L1210 cells allografted in mouse assessed as tumor inhibition at 8 mg/kg, ip single dose relative to control; format: functional; settings: route intraperitoneal; in short: as §2
[12] = tested on: L1210; assay: Antitumor activity against mouse L1210 cells allografted in mouse assessed as tumor inhibition at 64 mg/kg, ip single dose relative to control; format: functional; settings: route intraperitoneal; in short: as §2
[13] = tested on: L1210; assay: Antitumor activity against mouse L1210 cells allografted in mouse assessed as tumor inhibition at 1 mg/kg, ip single dose relative to control; format: functional; settings: route intraperitoneal; in short: as §2
[14] = tested on: L1210; assay: Antitumor activity against mouse L1210 cells allografted in mouse assessed as tumor inhibition at 4 mg/kg, ip single dose relative to control; format: functional; settings: route intraperitoneal; in short: as §2
[15] = tested on: L1210; assay: Antitumor activity against mouse L1210 cells allografted in mouse assessed as mouse survival after 30 days at 32 mg/kg, ip single dose relative to control; format: functional, organism-based; set-up: dose 32 mg/kg; in short: as §1
[16] = tested on: L1210; assay: Antitumor activity against mouse L1210 cells allografted in mouse assessed as tumor inhibition at 4 mg/kg, ip qd for 8 days relative to control; format: functional; settings: route intraperitoneal
In short: (§3)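 L1210 leukemia, 10⁶ cells per mouse implanted ip. Dosing ip once daily for 8 days from day 1, with solutions prepared fresh daily. Read-out: median survival time as %T/C = (MST treated/MST control) × 100, with T/C > 125 taken as significant inhibition. Survivors counted at 30 days, six mice per dose.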

[17] = tested on: L1210; assay: Antitumor activity against mouse L1210 cells allografted in mouse assessed as mouse survival after 30 days at 0.5 mg/kg, ip qd for 8 days relative to control; format: functional, organism-based; set-up: dose 0.5 mg/kg
In short: as §1, with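 “Dosing” for “One”, “once daily for 8 days starting” for “dose given on”, “1, with solutions prepared fresh daily.” for “1.”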

[18] = tested on: L1210; assay: Antitumor activity against mouse L1210 cells allografted in mouse assessed as mouse survival after 30 days at 4 mg/kg, ip qd for 8 days relative to control; format: functional, organism-based; set-up: dose 4 mg/kg
In short: as §1, with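 “Dosing” for “One”, “once daily for 8 days starting” for “dose given on”, “1, with solutions prepared fresh daily.” for “1.”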

[19] = tested on: L1210; assay: Antitumor activity against mouse L1210 cells allografted in mouse assessed as mouse survival after 30 days at 0.25 mg/kg, ip qd for 8 days relative to control; format: functional, organism-based; set-up: dose 0.25 mg/kg
In short: as §1, with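 “Dosing” for “One”, “once daily for 8 days starting” for “dose given on”, “1, with solutions prepared fresh daily.” for “1.”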

[20] = tested on: L1210; assay: Antitumor activity against mouse L1210 cells allografted in mouse assessed as tumor inhibition at 0.5 mg/kg, ip qd for 8 days relative to control; format: functional; settings: route intraperitoneal; in short: as §3
[21] = tested on: L1210; assay: Antitumor activity against mouse L1210 cells allografted in mouse assessed as tumor inhibition at 2 mg/kg, ip qd for 8 days relative to control; format: functional; settings: route intraperitoneal; in short: as §3
[22] = tested on: L1210; assay: Antitumor activity against mouse L1210 cells allografted in mouse assessed as tumor inhibition at 16 mg/kg, ip qd for 8 days relative to control; format: functional; settings: route intraperitoneal; in short: as §3
[23] = tested on: L1210; assay: Antitumor activity against mouse L1210 cells allografted in mouse assessed as mouse survival after 30 days at 2 mg/kg, ip qd for 8 days relative to control; format: functional, organism-based; set-up: dose 2 mg/kg
In short: as §1, with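 “Dosing” for “One”, “once daily for 8 days starting” for “dose given on”, “1, with solutions prepared fresh daily.” for “1.”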

[24] = tested on: L1210; assay: Antitumor activity against mouse L1210 cells allografted in mouse assessed as tumor inhibition at 0.25 mg/kg, ip qd for 8 days relative to control; format: functional; settings: route intraperitoneal; in short: as §3
[25] = tested on: L1210; assay: Antitumor activity against mouse L1210 cells allografted in mouse assessed as tumor inhibition at 8 mg/kg, ip qd for 8 days relative to control; format: functional; settings: route intraperitoneal; in short: as §3
[26] = tested on: L1210; assay: Antitumor activity against mouse L1210 cells allografted in mouse assessed as mouse survival after 30 days at 1 mg/kg, ip qd for 8 days relative to control; format: functional, organism-based; set-up: dose 1 mg/kg
In short: as §1, with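 “Dosing” for “One”, “once daily for 8 days starting” for “dose given on”, “1, with solutions prepared fresh daily.” for “1.”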

[27] = tested on: L1210; assay: Antitumor activity against mouse L1210 cells allografted in mouse assessed as median survival time at 32 mg/kg, ip qd for 8 days relative to control; format: functional; settings: route intraperitoneal; in short: as §3
[28] = tested on: L1210; assay: Antitumor activity against mouse L1210 cells allografted in mouse assessed as tumor inhibition at 1 mg/kg, ip qd for 8 days relative to control; format: functional; settings: route intraperitoneal; in short: as §3
[29] = tested on: L1210; assay: Antitumor activity against mouse L1210 cells allografted in mouse assessed as mouse survival after 30 days at 8 mg/kg, ip qd for 8 days relative to control; format: functional, organism-based; set-up: dose 8 mg/kg
In short: as §1, with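 “Dosing” for “One”, “once daily for 8 days starting” for “dose given on”, “1, with solutions prepared fresh daily.” for “1.”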

[30] = tested on: L1210; assay: Antitumor activity against mouse L1210 cells allografted in mouse assessed as mouse survival after 30 days at 16 mg/kg, ip qd for 8 days relative to control; format: functional, organism-based; set-up: dose 16 mg/kg
In short: as §1, with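 “Dosing” for “One”, “once daily for 8 days starting” for “dose given on”, “1, with solutions prepared fresh daily.” for “1.”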

| Structure (SMILES) | Survival [1] | Survival [2] | Survival [3] | T/C [4] [%] | Survival [5] | Survival [6] | T/C [7] [%] | Survival [8] | T/C [9] [%] | T/C [10] [%] | T/C [11] [%] | T/C [12] [%] | T/C [13] [%] | T/C [14] [%] | also measured |
| --- | --- | --- | --- | --- | --- | --- | --- | --- | --- | --- | --- | --- | --- | --- | --- |
| O=NN(CCCl)C(=O)N[C@H]1[C@@H](O)[C@@H](O)[C@H](NC(=O)N(CCCl)N=O)[C@H](O)[C@@H]1O | inactive | inactive | inactive | 129 | inactive | inactive | 293 | inactive | >471 | >243 | 171 | 286 | 114 | 136 | – |
| O=NN(CCCl)C(=O)N[C@@H]1[C@H](O)[C@H](NC(=O)N(CCCl)N=O)[C@@H](O)[C@H](O)[C@H]1O | inactive | inactive | inactive | 121 | inactive | inactive | 86 | inactive | 214 | 179 | 171 | 250 | 100 | 114 | Survival [15]: inactive |
| O=NN(CCCl)C(=O)NCCCl [CARMUSTINE] | inactive | inactive | – | 114 | – | inactive | – | – | >471 | 271 | 193 | – | – | 143 | T/C [16]: 193%; Survival [17]: inactive; Survival [18]: inactive; Survival [19]: inactive; T/C [20]: 100%; T/C [21]: 114%; T/C [22]: >471%; Survival [23]: inactive; T/C [24]: 100%; T/C [25]: 293%; Survival [26]: inactive; T/C [27]: 193%; T/C [28]: 100%; Survival [29]: inactive; Survival [30]: Active |

Reference: ChEMBL document CHEMBL3227968, “Synthesis and antitumor activity of water-soluble (2-chloroethyl)nitrosoureas” (1979)
